Source: PubChem
HSV replic up = HSV replication enhancement; HSV replication augmentation in cells, fold increase; maximum fold increase; actives 0.005% (n = 220,000); in the data active = maximum fold increase above about 1.5; tested in PC3 cells
TbHK1 inh = blocks Trypanosoma brucei hexokinase 1 activity; actives 0.11% (n = 220,000); inhibition, % at 10 µM; recombinant TbHK1, G6PDH-coupled NADH A340; AID 1430;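 active = inhibition of 50% or more in the single-dose primary screen; inactive = inhibition below 50%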
HKDC1 inh = blocks human hexokinase HKDC1 activity; Q2TB90; recombinant HKDC1, G6PDH/diaphorase resazurin coupled fluorescence; inhibition, % at 20 µM; actives 0.16% (n = 340,000);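 active = inhibition above about 35% when tested at 20 µM, limit read from the data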;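 note: plate controls were DMSO wells with enzyme for no effect and DMSO wells lacking enzyme for full effect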
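Test system: recombinant HKDC1 (HK5) hexokinase enzyme, produced in-house; Amount: enzyme 5 µg/mL final; Buffer or medium: Tris pH 8.0 buffer with MgCl2, Tween-20, BSA, BME; Reagent: glucose and ATP substrates; Doses: 20 µM test compound, 1% DMSO; Incubation: 90 min reaction incubation at room temperature, dark; Detection: resorufin fluorescence at 613 nm.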
Dynein cargo inh = blocks dynein driven cargo transport along microtubules; 3617.4 mouse cells, GR-EGFP nuclear translocation imaging; test concentration mostly 20 µM; stimulated with dexamethasone, 1 µM; hits give low values; z-score, hits read low; actives 0.47% (n = 220,000);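 active = plate z-score of nuclear minus cytoplasmic receptor signal below a set negative limit, without overly bright fluorescence or cell loss, cut at about -3.5 in these data, passing the limit was not always enough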;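 note: z-score of nuclear minus cytoplasmic ring GR-EGFP intensity difference per well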
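Buffer or medium: tet-free, stripped-serum medium; Also added: dexamethasone, 1.0 µM final; Technique: high-content fluorescence imaging after fixation; Times: 48 h induction, 1 h compound, 30 min dex at 37 °C; Read-out: per-cell GR-EGFP intensity, nucleus versus surrounding cytoplasmic ring, well-averaged.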
Autophagy mod = modulators of autophagy | MEF GFP-LC3 puncta imaging; test concentration mostly 10 µM | AID 463193 | calls only at 10 µM (by protocol) | actives 0.98% (n = 190,000);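 active = percentage of spot-positive cells more than 3 SD above its plate mean, without a fluorescence outlier flag or 80% toxicity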;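 note: spot-positive cell cutoff set from DMSO-treated cells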
PERK inhibitor = blocks human PERK kinase. Q9NZJ5. AID 1416. actives 0.17% (n = 220,000). inhibition, % at 5.6 µM. CHO PERK-DD fusion, SEAP luminescence translation reporter;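 active = inhibition above the mean inhibition of all tested compounds plus 3 SD, set separately per screening campaign, cut at about 2.9% in these data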;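 note: PERK kinase domain activated by AP20187 dimerizer at 100 nM; 0% = DMSO with dimerizer and 100% = rapamycin at 8.4 µM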
Target sequence (Q9NZJ5 whole entry, looked up, the tested form may be a part): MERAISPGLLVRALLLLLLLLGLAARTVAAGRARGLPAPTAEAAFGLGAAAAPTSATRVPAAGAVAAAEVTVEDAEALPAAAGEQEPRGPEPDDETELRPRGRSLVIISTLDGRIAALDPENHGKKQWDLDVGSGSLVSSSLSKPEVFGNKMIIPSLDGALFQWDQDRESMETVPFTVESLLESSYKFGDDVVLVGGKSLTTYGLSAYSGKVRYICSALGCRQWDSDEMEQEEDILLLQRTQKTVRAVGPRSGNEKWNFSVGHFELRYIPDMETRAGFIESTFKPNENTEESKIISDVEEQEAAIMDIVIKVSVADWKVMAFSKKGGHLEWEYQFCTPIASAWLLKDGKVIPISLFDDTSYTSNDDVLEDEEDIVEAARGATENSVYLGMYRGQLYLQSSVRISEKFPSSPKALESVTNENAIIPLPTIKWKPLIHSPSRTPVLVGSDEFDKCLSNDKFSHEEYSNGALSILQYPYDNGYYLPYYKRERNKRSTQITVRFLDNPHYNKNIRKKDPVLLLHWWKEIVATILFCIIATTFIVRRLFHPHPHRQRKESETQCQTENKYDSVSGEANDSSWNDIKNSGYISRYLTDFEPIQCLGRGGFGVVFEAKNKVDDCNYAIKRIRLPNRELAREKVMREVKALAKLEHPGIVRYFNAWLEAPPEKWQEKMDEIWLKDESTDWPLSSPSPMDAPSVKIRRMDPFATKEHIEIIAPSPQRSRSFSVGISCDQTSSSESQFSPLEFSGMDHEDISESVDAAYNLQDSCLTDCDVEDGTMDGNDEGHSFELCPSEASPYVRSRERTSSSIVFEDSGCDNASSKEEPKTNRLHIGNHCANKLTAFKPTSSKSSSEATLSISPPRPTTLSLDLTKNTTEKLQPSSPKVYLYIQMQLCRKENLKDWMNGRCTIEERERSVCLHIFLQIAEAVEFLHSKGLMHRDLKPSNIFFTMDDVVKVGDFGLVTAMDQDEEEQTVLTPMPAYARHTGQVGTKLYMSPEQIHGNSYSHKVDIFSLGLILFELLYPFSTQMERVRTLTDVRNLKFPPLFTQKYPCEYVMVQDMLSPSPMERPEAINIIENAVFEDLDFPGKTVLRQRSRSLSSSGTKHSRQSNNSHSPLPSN
An asterisk follows results filed as active; i = inactive; x = no result given; + = active, no number. Sampled rows, rich in hits. Any-hit rate of the full collection: about 1.2%.

SMILES | HSV replic up | TbHK1 inh | HKDC1 inh | Dynein cargo inh | Autophagy mod | PERK inhibitor
CCCN(CCC)C(=O)c1oc2ccccc2c1NC(=O)Cc1cccc(OC)c1 | x | x | 1.4 | x | x | x
CCOC(=O)C1CCCN(C(=O)c2cn(C)c3ccc(S(=O)(=O)N(C)C)cc3c2=O)C1 (configuration not stated) | i | -30.7 | 0.9 | -0.354 | + | 1.9
NC(=O)C1(c2ccccc2)CCOCC1 | i | -0.7 | -1.7 | -0.442 | + | 0.3
C=CC[C@H](CC(=O)N(CCO)Cc1ccccc1)C(=O)NCCOC(=O)[C@H](CC=C)CC(=O)OC(C)(C)C | x | x | -5.7 | x | x | x
CCN1C(=O)/C(=C2/Sc3ccccc3N2CC)SC1=S | x | x | -2.6 | x | x | x
CC(NC(=O)COC(=O)C1CC2CCCC(C1)C2=O)c1ccccc1 (configuration not stated) | x | x | -0.5 | x | x | x
COCCN(C(=O)COC(=O)c1sccc1C)c1c(N)n(Cc2ccccc2)c(=O)[nH]c1=O | x | x | -6.8 | x | x | x
O=C(COc1ccccc1)NCC1CCCO1 (configuration not stated) | i | -11.9 | -3.5 | -1.12 | i | 1.1
Cc1ccc(NC(=O)CN(C)CC(=O)Nc2ccccc2Oc2ccccc2)cc1 | i | 2.5 | -5.3 | 0.885 | + | -0.6
CC(=O)NC(Cc1ccccc1C)C(=O)NC1CCN(C(=O)c2ccc(C)cc2)CC1 (configuration not stated) | i | 2.1 | -8.1 | 1.27 | + | -0.4
Cn1c(N)c(C(=O)CCl)c(=O)n(Cc2ccccc2)c1=O | i | -2.1 | 5.8 | -5.95* | i | 0.3
CCOC(=O)CSc1nc(=O)n2cccc(C)c2n1 | i | -21.8 | 9.7 | 0.388 | + | -0.6
CCCCNC(=O)c1ccc(NC(=O)CC2SC(N3CCCC3)=NC2=O)cc1 (configuration not stated) | x | x | -1.6 | x | x | x
O=C(Nc1nc2ccc(Cl)cc2s1)C1CCCO1 (configuration not stated) | i | 4.3 | 1.6 | -0.563 | i | -0.3
Cc1ccc(-n2c(C)cc(/C=c3/sc4nc5ccccc5n4c3=O)c2C)cc1 | i | -3.5 | -1.8 | -0.658 | i | 0.0
N#CC1=C2SCC(O)(c3ccccc3)N2C(=O)CC1c1ccccc1 (configuration not stated) | i | -25.1 | 7.8 | -0.52 | + | -1.5
N#C/C(=C/c1ccccc1)c1nn(CCO)c(N)c1C#N | i | -25.7 | 3.4 | -0.491 | i | 1.0
CC(=O)N1CCc2[nH]c3ccc(C)cc3c2C1 | x | x | -0.3 | x | x | x
CCc1cc(=O)n2[nH]c(-c3ccccc3)c(-c3ccccc3)c2n1 | x | x | 7.7 | x | x | x
O=C1S/C(=C\c2ccc(N3CCOCC3)o2)C(=O)N1c1ccccc1 | i | -1.8 | -6.1 | -1.37 | + | 1.9
COc1ccccc1/C=C/C(=O)OCC(=O)N1c2ccccc2CC1C (configuration not stated) | x | x | 3.4 | x | x | x
COc1ccc2c(COC(=O)[C@@H]3CCCN3S(=O)(=O)c3ccc(Cl)cc3)cc(=O)oc2c1 | x | x | 3.1 | x | x | x
Cc1ccc(C)c(N2CCN(CCCNC(=O)Cn3cccc3C(=O)c3ccccc3C)CC2)c1 | i | 4.9 | 15.3 | 2.89 | + | -1.0
COc1cc(C(=O)Nc2ccccc2C2COC(=O)C2=N)cc(OC)c1OC (configuration not stated) | i | 3.1 | -2.8 | 0.6 | + | -0.6
CN(C)CCCNC(=O)c1cc2c3ccccc3n(C)c2s1 | i | -42.2 | 2.3 | -0.789 | + | -0.6
SMILES | HSV replic up | TbHK1 inh | HKDC1 inh | Dynein cargo inh | Autophagy mod | PERK inhibitor
NC(=O)NOCc1ccc(Cl)cc1Cl | i | -1.4 | -8.3 | 1.49 | i | 1.1
CN1CCN(CC(O)(c2ccc(Cl)cc2)c2ccc(Cl)cc2)CC1 | i | 12.7 | -5.0 | 0.78 | + | -0.5
COc1ccccc1OCC(O)Cn1c(=N)n(Cc2ccccc2)c2ccccc21 (configuration not stated) | i | 13.0 | -5.5 | 0.179 | + | -1.5
Cc1ccn2c(=O)c(NC(=O)c3cccs3)c(C)nc2c1 | x | x | 0.2 | x | x | x
Cc1[nH]c2ccc(C(=O)OCC(=O)Nc3cccc(S(N)(=O)=O)c3)cc2c1C | x | x | 5.8 | x | x | x
CCOc1ccc2nc(N3C(=O)/C(=C/c4ccccc4)NC3=S)sc2c1 | i | 8.8 | 3.6 | -0.433 | + | 0.8
O=C(COC(=O)c1cc(=O)[nH]c2ccccc12)NCc1ccc(Cl)cc1 | x | x | -2.7 | x | x | x
